In ChEMBL document CHEMBL1155883, “5-Alkyl-6-benzyl-2-(2-oxo-2-phenylethylsulfanyl)pyrimidin-4(3H)-ones, a series of anti-HIV-1 agents of the dihydro-alkoxy-benzyl-oxopyrimidine family with peculiar structure-activity relationship profile” (J Med Chem, 2008):
pEC50: −log10 of the molar value.

Legend:
[1] = Cytotoxicity against human MT4 cells by MTT assay; type: cell-based
How it was run: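 Mock-infected MT-4 cells were exposed to a range of compound concentrations. Viability was read by MTT at day 5. CC50 is the concentration that kills 50% of uninfected cells. The top concentration was limited by compound precipitation in culture medium. Means ± SD from at least two or three experiments.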

[2] = system: Human immunodeficiency virus 1; experiment: Antiviral activity against HIV1 NL4-3 in human MT4 cells assessed as inhibition of virus-induced cytopathogenicity by MTT assay; type: functional, organism-based; conditions: Human immunodeficiency virus 1, NL4-3, MT4
How it was run: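 MT-4 lymphoid cells infected with wild-type HIV-1 NL4-3 in the presence of a range of compound concentrations. Viable cells were counted by MTT colorimetric read-out at day 5 post-infection. EC50 is the concentration giving 50% protection from virus-induced cytopathic effect. Means ± SD from at least two or three experiments.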

[3] = Selectivity index, ratio of CC50 for human MT4 cells to EC50 for HIV1 NL4-3; type: toxicity, cell-based; conditions: read-out: Ratio CC50/EC50
How it was run: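 Computed as CC50/EC50. CC50 comes from MTT viability of mock-infected MT-4 cells and EC50 from MTT protection of NL4-3-infected MT-4 cells, both read at day 5.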

[4] = system: Human immunodeficiency virus 1; experiment: Resistance index, ratio of ID50 for reverse transcriptase K103N mutant to IC50 for wild-type HIV1 sreverse transcriptase
How it was run: (§1)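 Recombinant wt and K103N, L100I or Y181I HIV-1 RT (>95% pure), 2-4 nM. RNA-dependent DNA polymerase assay on 0.5 µg poly(rA)/oligo(dT) 10:1 (0.3 µM 3'-OH ends) with 10 µM [3H]-dTTP and 8% final DMSO. Aliquots taken every 2 min. Inhibitor range 0.2-5× ID50, fitted to a noncompetitive model. Fold resistance is mutant ID50 divided by wt ID50.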

[5] = system: Human immunodeficiency virus 1; experiment: Antiviral activity against HIV1 isolates with reverse transcriptase Y181C mutation in human MT4 cells assessed as inhibition of virus-induced cytopathogenicity by MTT assay; type: functional, organism-based; conditions: Human immunodeficiency virus 1, MT4
How it was run: (§2)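 MT-4 lymphoid cells infected with HIV-1 carrying RT K103N, Y181C or Y188L, in the presence of different drug concentrations. Viable cells counted at day 5 postinfection by MTT colorimetric assay. EC50 is the concentration that inhibits 50% of the HIV-induced cytopathic effect.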

[6] = system: Human immunodeficiency virus 1; experiment: Resistance index, ratio of ID50 for reverse transcriptase Y181I mutant to IC50 for wild-type HIV1 reverse transcriptase; how it was run: as §1
[7] = system: Human immunodeficiency virus 1; experiment: Resistance index, ratio of EC50 for drug-resistant HIV1 isolate with reverse transcriptase Y181C mutation to EC50 for wild type HIV1 NL4-3; type: functional
How it was run: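 Fold resistance is the EC50 against the K103N, Y181C or Y188L mutant strain divided by the EC50 against wt NL4-3. Each EC50 is from MT-4 cells infected in the presence of different drug concentrations, with viability read by MTT at day 5 postinfection.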

[8] = system: Human immunodeficiency virus 1; experiment: Antiviral activity against HIV1 isolates with reverse transcriptase Y188L mutation in human MT4 cells assessed as inhibition of virus-induced cytopathogenicity by MTT assay; type: functional, organism-based; conditions: Human immunodeficiency virus 1, MT4; how it was run: as §2
[9] = system: Human immunodeficiency virus type 1 reverse transcriptase (Human immunodeficiency virus 1), Q72547 [Y181I]
[10] = target: Human immunodeficiency virus type 1 reverse transcriptase (Human immunodeficiency virus 1) (UniProt Q72547)
[11] = system: Human immunodeficiency virus type 1 reverse transcriptase (Human immunodeficiency virus 1), Q72547 [K103N]
[12] = system: Human immunodeficiency virus type 1 reverse transcriptase (Human immunodeficiency virus 1), Q72547 [L100I]
[13] = system: Human immunodeficiency virus 1; experiment: Antiviral activity against HIV1 isolates with reverse transcriptase K103N mutation in human MT4 cells assessed as inhibition of virus-induced cytopathogenicity by MTT assay; type: functional, organism-based; conditions: Human immunodeficiency virus 1, MT4; how it was run: as §2
[14] = system: Human immunodeficiency virus 1; experiment: Resistance index, ratio of ID50 for reverse transcriptase L100I mutant to IC50 for wild-type HIV1 reverse transcriptase; how it was run: as §1

SMILES	CC50 [1]	pEC50 [2]	selectivity ratio [3]	Ratio [4]	pEC50 [5]	Ratio [6]	Ratio EC50 [7]	pEC50 [8]	ID50 [9]	ID50 [10]	ID50 [11]	ID50 [12]	pEC50 [13]	Ratio [14]
O=C(CSc1nc(Cc2c(F)cccc2F)cc(=O)[nH]1)c1ccc([N+](=O)[O-])cc1	22 µM	5.08	> 3											
Cc1cc(C)cc(CSc2nc(Cc3c(F)cccc3F)c(C)c(=O)[nH]2)c1	> 65 µM	4.85	> 5											
Cc1c(Cc2c(F)cccc2F)nc(SCc2ccncc2)[nH]c1=O	> 70 µM	7.22	> 1170											
COc1ccc(C(=O)CSc2nc(Cc3cccc4ccccc34)c(C(C)C)c(=O)[nH]2)cc1	203 µM	7.52	6770											
O=C(CSc1nc(Cc2c(F)cccc2F)cc(=O)[nH]1)c1ccc(Cl)cc1	> 61 µM	5.01	> 6											
O=C(CSc1nc(Cc2c(F)cccc2Cl)cc(=O)[nH]1)c1ccc(F)cc1	> 61 µM	6.54	> 210	22	4.86	10	48	< 4.21	9.2 µM	0.93 µM	20.7 µM	> 40 µM	< 4.21	
Cc1c(Cc2c(F)cccc2F)nc(SC(C)C)[nH]c1=O	> 77 µM	8.22	> 12800											
CC(=O)CSc1nc(Cc2c(F)cccc2F)cc(=O)[nH]1	> 81 µM	5.51	> 26											
O=c1cc(Cc2c(F)cccc2F)nc(SCCc2ccccc2)[nH]1	> 70 µM	6.52	> 233											
COc1ccc(C(=O)CSc2nc(Cc3c(F)cccc3Cl)cc(=O)[nH]2)cc1	> 12 µM	5.81	> 8	243	< 4.92			< 4.92	> 40 µM	0.014 µM	3.4 µM	0.5 µM	< 4.92	36
O=c1cc(Cc2c(F)cccc2F)nc(SCc2c(F)cccc2F)[nH]1	> 66 µM	6.00	> 66											
Cc1c(Cc2c(F)cccc2F)nc(SCc2ccccn2)[nH]c1=O	> 70 µM	5.00	> 7											
O=c1cc(Cc2c(F)cccc2F)nc(Sc2ccccc2)[nH]1	> 76 µM	5.85	> 54											
O=C(CSc1nc(Cc2c(Cl)cccc2Cl)cc(=O)[nH]1)c1ccccc1	> 12 µM	5.75	> 7	308	< 4.92	22		< 4.92	0.26 µM	0.012 µM	3.7 µM	11 µM	< 4.92	917
Cc1c(Cc2c(F)cccc2F)nc(SCc2ccccc2)[nH]c1=O	> 70 µM	6.89	> 538											
O=C1Nc2ccc(Cl)cc2[C@@](C#CC2CC2)(C(F)(F)F)O1 [EFAVIRENZ]	> 3 µM	8.15			7.36								6.41	

SMILES	CC50 [1]	pEC50 [2]	selectivity ratio [3]	Ratio [4]	pEC50 [5]	Ratio [6]	Ratio EC50 [7]	pEC50 [8]	ID50 [9]	ID50 [10]	ID50 [11]	ID50 [12]	pEC50 [13]	Ratio [14]
COc1ccc(C(=O)CSc2nc(Cc3c(Cl)cccc3Cl)cc(=O)[nH]2)cc1	> 11 µM	5.91	> 9	694	< 4.96	2		< 4.96	0.11 µM	0.054 µM	37.5 µM	> 40 µM	< 4.96	
CC(C)c1c(Cc2c(F)cccc2Cl)nc(SCC(=O)c2ccc(F)cc2)[nH]c1=O	> 56 µM	8.40	> 14000	1670	6.25		140	< 4.26	> 40 µM	0.024 µM	40 µM		< 4.25	
O=c1cc(Cc2c(F)cccc2F)nc(SCc2ccccc2)[nH]1	> 73 µM	7.00	> 730											
Cc1ccc(CSc2nc(Cc3c(F)cccc3F)c(C)c(=O)[nH]2)c(C)c1	> 65 µM	6.40	> 162											
COc1ccc(C(=O)CSc2nc(Cc3c(Cl)cccc3Cl)c(C(C)C)c(=O)[nH]2)cc1	> 14 µM	9.40	> 35000		6.64	1220	575	< 4.85	17.1 µM	0.014 µM	> 40 µM	> 40 µM	< 4.85	
CC(C)Sc1nc(Cc2c(F)cccc2F)cc(=O)[nH]1	> 84 µM	7.77	> 4940											
Cc1c(Cc2c(F)cccc2F)nc(SCc2cccnc2)[nH]c1=O	> 70 µM	5.23	> 12											
O=C(CSc1nc(Cc2c(F)cccc2F)cc(=O)[nH]1)c1ccccc1	> 67 µM	6.00	> 67											
O=c1cc(Cc2c(F)cccc2F)nc(SCCCc2ccccc2)[nH]1	32 µM	6.70	160											
CC(C)c1c(Cc2c(Cl)cccc2Cl)nc(SCC(=O)c2ccc(F)cc2)[nH]c1=O	> 54 µM	7.19	> 844		< 4.27	1530		< 4.27	30.6 µM	0.02 µM			< 4.27	
CCc1c(Cc2c(F)cccc2F)nc(SCC(=O)c2ccc(OC)cc2)[nH]c1=O	> 58 µM	8.05	> 6440	110	6.60	19	28	< 4.24	0.58 µM	0.031 µM	3.41 µM	> 40 µM	< 4.24	
Cc1c(Cc2c(Cl)cccc2Cl)nc(SCC(=O)c2ccc(F)cc2)[nH]c1=O	> 57 µM	7.34	> 1240		< 4.24	4		< 4.24	0.8 µM	0.19 µM	> 40 µM	10.7 µM	< 4.24	56
COc1ccc(C(=O)CSc2nc(Cc3c(F)cccc3F)c(C)c(=O)[nH]2)cc1	> 60 µM	7.32	> 1250	87	6.19	4	13	< 4.22	1.17 µM	0.26 µM	22.7 µM	> 40 µM	< 4.22	
COc1ccc(C(=O)CSc2nc(Cc3c(F)cccc3Cl)c(C(C)C)c(=O)[nH]2)cc1	> 11 µM	9.00	> 11000		6.80		160	< 4.96	> 40 µM	0.0007 µM	> 40 µM	> 40 µM	< 4.96	
COc1ccc(C(=O)CSc2nc(Cc3c(Cl)cccc3Cl)c(C)c(=O)[nH]2)cc1	> 56 µM	7.17	> 836		5.92	5	18	< 4.25	0.46 µM	0.094 µM	> 40 µM	> 40 µM	< 4.25	
Cc1c(Cc2c(F)cccc2F)nc(SCc2ccc([N+](=O)[O-])cc2)[nH]c1=O	> 37 µM	5.92	> 31											
